What all share (type): functional
Test [1] deals with HCT-116. Kind of test: Anticancer activity against Homo sapiens (human) HCT116 cells assessed as cell growth at 10 uM by SRB assay. The following applies: read-out: Activity. The procedure, abridged:
(§1)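 NCI 60-cell human tumour panel (nine cancer types) screened at one concentration, 10−5 M. Cell growth estimated by sulforhodamine B protein staining and reported as percent growth of treated cells relative to untreated controls.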
A general note: In SRB staining, fixed cells bind dye roughly in proportion to their protein.

Test [2] has as its system Hs-578T. Briefly: Anticancer activity against Homo sapiens (human) Hs 578T cells by SRB assay. In short, it runs like this: (§2)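 NCI 60-line panel, five tenfold dilutions from 10−4 to 10−8 M, growth read by sulforhodamine B staining against untreated controls. From the dose–response per line: GI50 (molar concentration giving half growth inhibition), TGI (molar concentration giving total growth inhibition, cytostatic) and LC50 (molar concentration killing 50% of initial cells, cytotoxic).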

In test [3] the test system is OVCAR-4. Briefly: Anticancer activity against Homo sapiens (human) OVCAR4 cells assessed as cell growth at 10 uM by SRB assay. The following applies: read-out: Activity. In short, it runs like this: (§3)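 Single-dose screen in the NCI 60-human-tumour-cell-line panel (nine cancer types) at 10−5 M. Cell growth was estimated by sulforhodamine B protein staining and reported as percent growth of treated cells relative to untreated controls.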

In test [4] the test system is SF-268. Briefly: Anticancer activity against Homo sapiens (human) SF268 cells assessed as cell growth at 10 uM by SRB assay. The following applies: read-out: Activity. In short, it runs like this: as §3
Test [5] relates to IGROV-1. Kind of test: Anticancer activity against Homo sapiens (human) IGROV1 cells assessed as cell growth at 10 uM by SRB assay. The following applies: read-out: Activity. The procedure, abridged:
as §1

For test [6], the system named is A498. Briefly: Anticancer activity against Homo sapiens (human) A498 cells by SRB assay. In short, it runs like this: as §2

In general, GI50 refers to the concentration that inhibits growth by half. Higher therefore signals lower sensitivity of the cells. For `O=c1sc2c(Cl)nc(-c3ccccc3)nc2n1-c1ccccc1`, the growth at 10 µM is -53% in test [1], 31% in test [3], 52% in test [4] and -65% in test [5]. For the same compound, the GI50 in test [2] is 3.31 µM; in test [6], 3.47 µM. For the same compound, the TGI in test [2] (read-out: pTGI (converted)) is 18.6 µM.

(Values after ChEMBL document CHEMBL3045605, “Synthesis and anticancer evaluation of novel 3,5-diaryl-thiazolo[4,5-d]pyrimidin-2-one derivatives” (2013).)
